The subject of assay [1] is Moloney murine leukemia virus. The experiment in a line: Antiretroviral activity in the XC-plaque assay using Moloney leukemia virus (MoLV) as a model for human immunodeficiency virus (HIV). It is filed as functional, organism-based.
The target of assay [2] is T1, Adenosylhomocysteinase (Mus musculus, UniProt P50247). Description: Activity determined in mouse liver S-adenosyl-L-homocysteine hydrolase and expressed as KI values.
Assay [3] addresses T2, Adenosylhomocysteinase (Rattus norvegicus, UniProt P10760).
T2 sequence (P10760 whole entry): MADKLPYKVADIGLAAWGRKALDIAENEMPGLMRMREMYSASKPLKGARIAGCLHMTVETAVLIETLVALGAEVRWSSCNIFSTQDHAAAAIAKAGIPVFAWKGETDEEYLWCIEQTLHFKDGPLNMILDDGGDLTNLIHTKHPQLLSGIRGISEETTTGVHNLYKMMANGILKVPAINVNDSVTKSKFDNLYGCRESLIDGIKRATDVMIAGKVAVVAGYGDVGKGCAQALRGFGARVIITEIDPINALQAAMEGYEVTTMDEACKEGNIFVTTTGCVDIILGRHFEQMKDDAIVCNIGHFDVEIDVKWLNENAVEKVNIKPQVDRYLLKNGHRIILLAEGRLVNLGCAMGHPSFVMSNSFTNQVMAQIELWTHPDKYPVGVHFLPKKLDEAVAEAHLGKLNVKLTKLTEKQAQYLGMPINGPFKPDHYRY
Description: (§1) Activity determined in rat liver S-adenosyl-L-homocysteine hydrolase and expressed as KI values.

The target in assay [4] is T2, Adenosylhomocysteinase. Description: Activity determined in rat liver S-adenosyl-L-homocysteine hydrolase and expressed as Kinactivator values.
Assay [5] addresses Adenosylhomocysteinase (Mus musculus) (UniProt P50247).
For assay [6], the target named is T3, Adenosylhomocysteinase (Rattus norvegicus) (UniProt P10760).
T3 sequence (whole entry): T2 sequence (P10760 whole entry)

In assay [7] the target is T3, Adenosylhomocysteinase (Rattus norvegicus). Described as §1.
For assay [8], the target named is T2, Adenosylhomocysteinase. The experiment in a line: Time-dependent inhibitory activity against rat liver S-adenosyl-L-homocysteine hydrolase.
Assay [9] concerns the target T2, Adenosylhomocysteinase. Description: Activity determined in rat liver S-Adenosyl-homocysteine hydrolase and expressed as KI values; NA= not applicable.
For assay [10], the target named is T2, Adenosylhomocysteinase. The experiment in a line: Competitive inhibitory activity against rat liver S-Adenosyl-homocysteine hydrolase.
In assay [11] the target is T1, Adenosylhomocysteinase. The experiment in a line: Activity determined in mouse liver S-Adenosyl-homocysteine hydrolase and expressed as KI values; NA= not applicable.
Assay [12] has as its target T1, Adenosylhomocysteinase. Description: Activity determined in mouse liver S-adenosyl-L-homocysteine hydrolase and expressed as KI values; NA= not applicable. A digest of the protocol:
(§2)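 Partially purified mouse liver enzyme (38–55% ammonium sulfate fraction, stored at –70 °C), assayed in the synthetic direction. The mix held […] potassium phosphate, 2 mM 2-mercaptoethanol, 0.1 mM adenosine plus [³H]adenosine, 10 mM DL-homocysteine and 1.0 μM 2-deoxycoformycin, run 10–20 min at 37 °C. [³H]SAH was separated on Cellex-P and counted. Time-dependent inactivation constants came from the Kitz–Wilson method.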

Assay [13] addresses T2, Adenosylhomocysteinase. Description: Activity determined in rat liver S-adenosyl-L-homocysteine hydrolase and expressed as KI values; NA= not applicable.
For assay [14], the target named is T2, Adenosylhomocysteinase. Description: Activity determined in rat liver S-adenosyl-L-homocysteine hydrolase and expressed as Kinactivator values; NA= not applicable.
Assay [15] deals with T1, Adenosylhomocysteinase. The experiment in a line: Activity determined in mouse liver S-Adenosyl-L-homocysteine (SAH) Hydrolase and expressed as KI values; NA= not applicable. Put shortly:
as §2

Assay [16] addresses T2, Adenosylhomocysteinase. Description: Activity determined in rat liver S-Adenosyl-L-homocysteine (SAH) Hydrolase and expressed as KI values; NA= not applicable.

≈ marks a conversion by molar mass, not a printed value.

T1 sequence (P50247 whole entry): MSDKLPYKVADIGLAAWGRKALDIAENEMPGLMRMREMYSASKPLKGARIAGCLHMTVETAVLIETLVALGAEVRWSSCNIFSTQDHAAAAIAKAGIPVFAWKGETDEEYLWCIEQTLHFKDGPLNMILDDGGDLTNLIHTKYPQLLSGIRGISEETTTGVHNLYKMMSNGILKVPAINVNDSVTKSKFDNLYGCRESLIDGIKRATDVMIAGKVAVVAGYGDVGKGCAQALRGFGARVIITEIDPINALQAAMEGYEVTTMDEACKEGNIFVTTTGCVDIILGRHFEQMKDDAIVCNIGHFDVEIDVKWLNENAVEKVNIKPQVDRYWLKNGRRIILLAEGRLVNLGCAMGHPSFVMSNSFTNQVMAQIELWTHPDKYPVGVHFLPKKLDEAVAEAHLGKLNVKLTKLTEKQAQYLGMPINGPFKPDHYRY
Adenosylhomocysteinase (Mus musculus), sequence (P50247 2-432 limits assumed): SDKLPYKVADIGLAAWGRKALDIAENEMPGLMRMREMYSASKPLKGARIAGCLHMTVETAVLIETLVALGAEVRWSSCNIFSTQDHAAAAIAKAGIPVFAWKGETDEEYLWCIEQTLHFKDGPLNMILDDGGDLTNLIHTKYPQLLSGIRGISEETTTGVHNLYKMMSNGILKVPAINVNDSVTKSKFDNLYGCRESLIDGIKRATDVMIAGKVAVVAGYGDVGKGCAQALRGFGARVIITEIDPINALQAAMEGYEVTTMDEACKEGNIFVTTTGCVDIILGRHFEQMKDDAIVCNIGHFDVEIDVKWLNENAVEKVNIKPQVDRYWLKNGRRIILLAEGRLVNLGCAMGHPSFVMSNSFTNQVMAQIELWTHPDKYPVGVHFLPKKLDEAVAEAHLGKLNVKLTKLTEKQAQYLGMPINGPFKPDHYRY

In turn, `Nc1ncnc2c1ncn2[C@@H]1O/C(=C/F)[C@@H](O)[C@H]1O` returned an IC50 in assay [1] of 0.25 µg/mL (≈ 0.936 µM). The Ki at Adenosylhomocysteinase [2] was 1.04 µM; on Adenosylhomocysteinase [3], 2.4 µM; at Adenosylhomocysteinase [4], “Not Active”. Besides, the K inact in assay [5] worked out at 0.23 min⁻¹; in [6], 0.14 min⁻¹.
`Nc1ncnc2c1ncn2C1O[C@H](C(F)F)[C@@H](O)[C@H]1O` (stereo partly specified) displayed an IC50 in assay [1] of 0.8 µg/mL (≈ 2.79 µM). Moreover, the Ki on Adenosylhomocysteinase [2] is 10 µM; at Adenosylhomocysteinase [4] (read-out: Ki) it was 9.7 µM; on Adenosylhomocysteinase [8], 9.7 µM. Further, the K inact in [7] is 0.04 min⁻¹; in [5], 0.6 min⁻¹.
The molecule `Nc1ncnc2c1ncn2[C@@H]1O/C(=C\F)[C@@H](O)[C@H]1O` returned an IC50 in [1] of 0.05 µg/mL (≈ 0.187 µM). Moreover, the values for the Ki on Adenosylhomocysteinase [2], on Adenosylhomocysteinase [3] and on Adenosylhomocysteinase [4] were 0.55 µM, 6.5 µM and “Not Active”, respectively. Besides, the K inact was found to be 0.28 min⁻¹ in [5] and 0.8 min⁻¹ in assay [6].
`Nc1ncnc2c1ncn2[C@@H]1O[C@H](CO)[C@@H](O)[C@@H]1O` [VIDARABINE]: in assay [1], half-maximal inhibition (IC50) required 1 µg/mL (≈ 3.74 µM). At Adenosylhomocysteinase [2], the Ki was determined as 30 µM.
With `Nc1ncnc2c1ncn2[C@@H]1O/C(=C/F)[C@@H](O)[C@@H]1O`, in [1], the IC50 was found to be 4.4 µg/mL (≈ 16.5 µM). Further, the Ki entry on Adenosylhomocysteinase [9] was “Not Active”; on Adenosylhomocysteinase [10] it was 3.2 µM; at Adenosylhomocysteinase [11], “Not Active”.
Take `Nc1ncnc2c1ncn2[C@@H]1O/C(=C(\F)Cl)[C@@H](O)[C@H]1O`: the IC50 in assay [1] was determined as 1.3 µg/mL (≈ 4.31 µM). In addition, the Ki result at Adenosylhomocysteinase [12] is “Not Active”; on Adenosylhomocysteinase [13] it was “Not Active”; on Adenosylhomocysteinase [14], 3 µM.
As for `Nc1ncnc2c1ncn2[C@H]1C[C@H](O)/C(=C\F)O1`, the Ki result at Adenosylhomocysteinase [15] and on Adenosylhomocysteinase [16] was “Not Active” each time.
With `Nc1ncnc2c1ncn2[C@@H]1O/C(=C(/F)Cl)[C@@H](O)[C@H]1O`, the half-maximal inhibitory concentration (IC50) in [1] was determined as 0.1 µg/mL (≈ 0.331 µM). Further, the results for the Ki entry at Adenosylhomocysteinase [9], on Adenosylhomocysteinase [10] and at Adenosylhomocysteinase [11] were “Not Active”, 1.5 µM and “Not Active”, respectively.
In assay [1], `Nc1ncnc2c1ncn2[C@@H]1O/C(=C\Cl)[C@@H](O)[C@H]1O` came in with an IC50 of 3.3 µg/mL (≈ 11.6 µM). The results for the Ki entry on Adenosylhomocysteinase [12], on Adenosylhomocysteinase [13] and on Adenosylhomocysteinase [14] were “Not Active”, “Not Active” and 1.6 µM, respectively.
`Nc1ncnc2c1ncn2[C@@H]1O/C(=C\F)[C@@H](O)[C@@H]1O` had an IC50 in assay [1] of 1.2 µg/mL (≈ 4.49 µM). In addition, the results for the Ki entry at Adenosylhomocysteinase [9], at Adenosylhomocysteinase [10] and at Adenosylhomocysteinase [11] were “Not Active”, 11 µM and “Not Active”, respectively.
With `Nc1ncnc2c1ncn2[C@H]1C[C@H](O)/C(=C/F)O1`, in assay [1], the midpoint of inhibition, the IC50, lay at 10 µg/mL (≈ 39.8 µM). Moreover, the Ki result at Adenosylhomocysteinase [12] was “Not Active”; on Adenosylhomocysteinase [13] it was “Not Active”; on Adenosylhomocysteinase [14], 150 µM.

As usually defined, the IC50 is the concentration at which inhibition is half-maximal. Low readings indicate greater potency in that assay, high ones weaker potency in that assay.

The values above are taken from ChEMBL document CHEMBL1125244, “4',5'-unsaturated 5'-halogenated nucleosides. Mechanism-based and competitive inhibitors of S-adenosyl-L-homocysteine hydrolase” (J Med Chem, 1991).
